Laboratory results reported in ChEMBL document CHEMBL1140119, “Heteroarylnitrones as drugs for neurodegenerative diseases: synthesis, neuroprotective properties, and free radical scavenger properties” (J Med Chem, 2008).
pIC50: −log10 of the molar value. The source made the active and inactive calls. The calls are words filed in the database; no cut-off is given here.

Key:
SH-SY5Y [1] = experiment: Neuroprotective activity against human SH-SY5Y cells assessed as inhibition of H2O2-induced cellular damage at 10 uM after 24 hrs relative to control; format: functional; parameters: scale not given: the % may be the effect or the level left
Procedure, shortened: (§1)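 SH-SY5Y cells (passages 3-16, MEM with 10% FBS, 37 °C, 5% CO2) seeded at 10^4 cells/well. Pretreated with compound at 10 µM for 1 h, then 100 µM H2O2 for 24 h; NAC 5 mM as positive control. Viability from LDH released into the medium. Difference relative to H2O2-only cells, normalized; neuroprotection computed from basal values. Triplicate, mean ± SD.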

SH-SY5Y [2] = experiment: Neuroprotective activity against human SH-SY5Y cells assessed as inhibition of H2O2-induced cellular damage at 10 uM dosed 1 hr prior to H2O2 challenge after 24 hrs relative to control; format: functional; parameters: scale not given: the % may be the effect or the level left; procedure, shortened: as §1
J774 [3] = experiment: Cytotoxicity against mouse J774 cells after 48 hrs by MTT assay; format: cell-based; settings: J774, 48 h
Procedure, shortened: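 J774 murine macrophages seeded at 1 × 10^5 cells/well and left 48 h at 37 °C in 5% CO2 to attach. Exposed to compounds at 50-500 µM for 48 h. MTT 0.2 mg/mL final for 3 h, formazan dissolved in DMSO, absorbance at 560 nm. IC50 is the concentration reducing control absorbance by 50%, averaged over two experiments.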

[4] = Antioxidant activity assessed as peroxyl free radical scavenging activity by ORAC-fluorescence assay relative to alpha-phenyl-N-tert-butylnitrone; format: functional
Procedure, shortened: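 Peroxyl scavenging by fluorescein ORAC at 60 °C in 75 mM phosphate buffer pH 7.4. Compounds at 10-1000 µM final with fluorescein 70 nM final; 30 s preincubation, then AAPH 12 mM final. Fluorescence (ex 490/em 515) read every minute for 12 min. Net AUC versus blank regressed on concentration and expressed as µmol PBN equivalents per µmol sample. Duplicates, at least three independent assays.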

[5] = tested on: Radical scavenging activity; experiment: Antioxidant activity assessed as reduction of DPPH radical scavenging activity at 0.1 mM; format: functional; parameters: scale not given: the % may be the effect or the level left
Procedure, shortened: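 DPPH reduction in ethanol. Test compound and DPPH both 0.1 mM final, preincubated 5 min at 37 °C, absorbance read at 520 nm. Reduction percentage = 100[(A0 − Ac)/A0], with A0 the untreated DPPH absorbance.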

J774 [6] = experiment: Cytotoxicity against mouse J774 cells at 10 uM after 48 hrs by MTT assay; format: cell-based; settings: j774, 48 h
[7] = tested on: Radical scavenging activity; experiment: Antioxidant activity assessed as reduction of DPPH radical scavenging activity at 10 mM; format: functional; parameters: scale not given: the % may be the effect or the level left
Homo sapiens = species on record: Homo sapiens; experiment: Neuroprotective activity against oxidative stress-induced cell death in human neuroblastoma cells; format: functional, cell-based
SH-SY5Y [8] = experiment: Neuroprotective activity against human SH-SY5Y cells assessed as inhibition of H2O2-induced cellular damage at 1 uM dosed 1 hr prior to H2O2 challenge after 24 hrs relative to control; format: functional; parameters: scale not given: the % may be the effect or the level left
Procedure, shortened: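 SH-SY5Y neuroblastoma cells given compound at 1 µM 1 h before a 100 µM H2O2 challenge and then incubated 24 h. Viability measured as LDH activity and compared with H2O2-only cells; NAC 5 mM used as positive control. Three independent experiments, mean ± SD.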

[9] = Permeability across porcine brain lipid coated polyvinylidene fluoride membrane by PAMPA; format: ADME; settings: pig, read-out: permeability
Procedure, shortened: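 PAMPA-BBB assay. Filter of the donor plate (PVDF, 0.45 µm) coated with porcine brain lipid in dodecane (20 mg/mL). Compounds at 1 mg/mL in PBS/ethanol (9:1), filtered, placed in donor wells; acceptor wells held PBS/ethanol (9:1). Sandwich left 120 min at 25 °C, acceptor concentration measured by UV. Four wells per sample, at least three runs, mean ± SD.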

CC(C)(C)/[N+]([O-])=C/c1nc(-c2ccc(Cl)cc2)ns1
Activity (SH-SY5Y [1]): 19.1%
Activity (SH-SY5Y [2]): 34%
pIC50 (J774 [3]): 3.70
PBN equivalents [4]: 1.5
Activity [5]: 0%
Activity (J774 [6]): Non-toxic

CC(C)(C)/[N+]([O-])=C/c1ccccc1
Activity (SH-SY5Y [1]): 20.6%
Activity (SH-SY5Y [2]): 37%
pIC50 (J774 [3]): < 3.40
PBN equivalents [4]: 1
Activity [5]: 0%
Activity [7]: 20%

CCOC(=O)c1snnc1/C=[N+](\[O-])C(C)(C)C
Activity (SH-SY5Y [1]): 0%
Activity (Homo sapiens): inactive
pIC50 (J774 [3]): < 3.40
Activity [5]: 0%
Activity (J774 [6]): Non-toxic

CC(C)(C)c1cc(-c2nsc(/C=[N+](\[O-])C(C)(C)C)n2)cc(C(C)(C)C)c1O
Activity (SH-SY5Y [1]): 25.2%
Activity (SH-SY5Y [2]): 46%
Activity (SH-SY5Y [8]): 20%
pIC50 (J774 [3]): < 3.40
Papp [9]: 4.5 ×10⁻⁶ cm/s
PBN equivalents [4]: 6
Activity [5]: 40%
Activity (J774 [6]): Non-toxic

[O-]/[N+](=C\c1nc(-c2ccccc2)ns1)Cc1ccccc1
Activity (SH-SY5Y [1]): 18.1%
Activity (SH-SY5Y [2]): 33%
pIC50 (J774 [3]): 3.62
PBN equivalents [4]: 3.5
Activity [5]: 0%
Activity (J774 [6]): Non-toxic

CC(C)(C)/[N+]([O-])=C/c1c(-c2ccccc2)no[n+]1[O-]
Activity (SH-SY5Y [1]): 0%
Activity (Homo sapiens): inactive
pIC50 (J774 [3]): 4.00
PBN equivalents [4]: 6
Activity [5]: 0%
Activity (J774 [6]): Non-toxic

Cc1nnsc1/C=[N+](\[O-])C(C)(C)C
Activity (SH-SY5Y [1]): 0%
Activity (Homo sapiens): inactive
pIC50 (J774 [3]): < 3.40
Activity [5]: 0%
Activity (J774 [6]): Non-toxic

CC(C)(C)/[N+]([O-])=C/c1nc(-c2ccccc2)ns1
Activity (SH-SY5Y [1]): 20.7%
Activity (SH-SY5Y [2]): 38%
pIC50 (J774 [3]): < 3.40
PBN equivalents [4]: 5.5
Activity [5]: 0%
Activity (J774 [6]): Non-toxic

CC(C)(C)/[N+]([O-])=C/c1ccc2no[n+]([O-])c2c1
Activity (SH-SY5Y [1]): 13.4%
Activity (SH-SY5Y [2]): 24%
pIC50 (J774 [3]): 3.82
PBN equivalents [4]: 16.5
Activity [5]: 17%
Activity (J774 [6]): Non-toxic

COc1ccc(-c2nsc(/C=[N+](\[O-])C(C)(C)C)n2)cc1
Activity (SH-SY5Y [1]): 25%
Activity (SH-SY5Y [2]): 46%
pIC50 (J774 [3]): < 3.40
Papp [9]: 12.5 ×10⁻⁶ cm/s
PBN equivalents [4]: 7
Activity [5]: 10%
Activity (J774 [6]): Non-toxic

[O-]/[N+](=C\c1nc(-c2ccccc2)ns1)C1CCCCC1
Activity (SH-SY5Y [1]): 23.6%
Activity (SH-SY5Y [2]): 43%
pIC50 (J774 [3]): 4.00
PBN equivalents [4]: 4.6
Activity [5]: 11%
Activity (J774 [6]): Non-toxic

CC(C)(C)/[N+]([O-])=C/c1nsc(-c2ccccc2)n1
Activity (SH-SY5Y [1]): 20%
Activity (SH-SY5Y [2]): 36%
pIC50 (J774 [3]): < 3.40
PBN equivalents [4]: 2
Activity [5]: 41%
Activity (J774 [6]): Non-toxic

Cc1c(/C=[N+](\[O-])C(C)(C)C)no[n+]1[O-]
Activity (SH-SY5Y [1]): 23%
Activity (SH-SY5Y [2]): 42%
pIC50 (J774 [3]): < 3.40
PBN equivalents [4]: 2.5
Activity [5]: 8%
Activity (J774 [6]): Non-toxic
